Laboratory results from ChEMBL document CHEMBL1165899, “Synthesis and antitumor evaluation of novel cyclic arylsulfonylureas: ADME-T and pharmacophore prediction” (2010).

Key:
Assay type in all cases: functional
SK-MEL-5 = assay: Growth inhibition of human SK-MEL-5 cells at 10 uM after 48 hrs by sulforhodamine B assay relative to control; conditions: SK-MEL-5, 48 h, read-out: GI
LOX IMVI = assay: Growth inhibition of human LOXIMVI cells at 10 uM after 48 hrs by sulforhodamine B assay relative to control; conditions: read-out: GI
UO-31 = assay: Growth inhibition of human UO31 cells at 10 uM after 48 hrs by sulforhodamine B assay relative to control; conditions: UO-31, 48 h, read-out: GI
Outline: (§1)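 NCI 60-cell-line single-dose screen at 10 µM. Cells were plated at 5000–40,000 cells/well according to doubling time, in medium with 2 mM L-glutamine, and held 24 h at 37 °C, 5% CO₂, 100% humidity before drug. Time-zero plates were TCA-fixed. Exposure was 48 h, then TCA fixation and sulforhodamine B staining for 10 min, acetic acid washes, 10 mM trizma solubilization and A515. % inhibition = 100 − % activity, where 100% is the DMSO-solvent control.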

TK-10 = assay: Growth inhibition of human TK10 cells at 10 uM after 48 hrs by sulforhodamine B assay relative to control; conditions: TK-10, 48 h, read-out: GI; outline: as §1
SN12C = assay: Growth inhibition of human SN12C cells at 10 uM after 48 hrs by sulforhodamine B assay relative to control; conditions: read-out: GI
RXF 393 = assay: Growth inhibition of human RXF393 cells at 10 uM after 48 hrs by sulforhodamine B assay relative to control; conditions: RXF 393, 48 h, read-out: GI
CAKI-1 = assay: Growth inhibition of human Caki1 cells at 10 uM after 48 hrs by sulforhodamine B assay relative to control; conditions: CAKI-1, 48 h, read-out: GI
ACHN = assay: Growth inhibition of human ACHN cells at 10 uM after 48 hrs by sulforhodamine B assay relative to control; conditions: read-out: GI
A498 = assay: Growth inhibition of human A498 cells at 10 uM after 48 hrs by sulforhodamine B assay relative to control; conditions: A498, 48 h, read-out: GI
SR = assay: Growth inhibition of human SR cells at 10 uM after 48 hrs by sulforhodamine B assay relative to control; conditions: read-out: GI
[1] = Growth inhibition of human […] cells at 10 uM after 48 hrs by sulforhodamine B assay relative to control; conditions: read-out: GI
MOLT-4 = assay: Growth inhibition of human MOLT4 cells at 10 uM after 48 hrs by sulforhodamine B assay relative to control; conditions: MOLT-4, 48 h, read-out: GI
K562 = assay: Growth inhibition of human K562 cells at 10 uM after 48 hrs by sulforhodamine B assay relative to control; conditions: K562, 48 h, read-out: GI
DU-145 = assay: Growth inhibition of human DU145 cells at 10 uM after 48 hrs by sulforhodamine B assay relative to control; conditions: DU-145, 48 h, read-out: GI
SK-OV-3 = assay: Growth inhibition of human SKOV3 cells at 10 uM after 48 hrs by sulforhodamine B assay relative to control; conditions: SK-OV-3, 48 h, read-out: GI
OVCAR-8 = assay: Growth inhibition of human OVCAR8 cells at 10 uM after 48 hrs by sulforhodamine B assay relative to control; conditions: OVCAR-8, 48 h, read-out: GI
OVCAR-5 = assay: Growth inhibition of human OVCAR5 cells at 10 uM after 48 hrs by sulforhodamine B assay relative to control; conditions: OVCAR-5, 48 h, read-out: GI
OVCAR-3 = assay: Growth inhibition of human OVCAR-3 cells at 10 uM after 48 hrs by sulforhodamine B assay relative to control; conditions: OVCAR-3, 48 h, read-out: GI
IGROV-1 = assay: Growth inhibition of human IGROV1 cells at 10 uM after 48 hrs by sulforhodamine B assay relative to control; conditions: IGROV-1, 48 h, read-out: GI
NCI/ADR-RES = assay: Growth inhibition of human NCI/ADR-RES cells at 10 uM after 48 hrs by sulforhodamine B assay relative to control; conditions: read-out: GI
MDA-MB-231 = assay: Growth inhibition of human MDA-MB-231 cells at 10 uM after 48 hrs by sulforhodamine B assay relative to control; conditions: MDA-MB-231, 48 h, read-out: GI
MCF7 = assay: Growth inhibition of human MCF7 cells at 10 uM after 48 hrs by sulforhodamine B assay relative to control; conditions: MCF7, 48 h, read-out: GI
SW-620 = assay: Growth inhibition of human SW620 cells at 10 uM after 48 hrs by sulforhodamine B assay relative to control; conditions: SW-620, 48 h, read-out: GI; outline: as §1
KM12 = assay: Growth inhibition of human KM12 cells at 10 uM after 48 hrs by sulforhodamine B assay relative to control; conditions: KM12, 48 h, read-out: GI
COLO 205 = assay: Growth inhibition of human COLO205 cells at 10 uM after 48 hrs by sulforhodamine B assay relative to control; conditions: COLO 205, 48 h, read-out: GI
NCI-H522 = assay: Growth inhibition of human NCI-H522 cells at 10 uM after 48 hrs by sulforhodamine B assay relative to control; conditions: NCI-H522, 48 h, read-out: GI
NCI-H322M = assay: Growth inhibition of human NCI-H322M cells at 10 uM after 48 hrs by sulforhodamine B assay relative to control; conditions: read-out: GI
NCI-H226 = assay: Growth inhibition of human NCI-H226 cells at 10 uM after 48 hrs by sulforhodamine B assay relative to control; conditions: NCI-H226, 48 h, read-out: GI
HOP-92 = assay: Growth inhibition of human HOP92 cells at 10 uM after 48 hrs by sulforhodamine B assay relative to control; conditions: HOP-92, 48 h, read-out: GI
EKVX = assay: Growth inhibition of human EKVX cells at 10 uM after 48 hrs by sulforhodamine B assay relative to control; conditions: read-out: GI
SF-268 = assay: Growth inhibition of human SF268 cells at 10 uM after 48 hrs by sulforhodamine B assay relative to control; conditions: SF-268, 48 h, read-out: GI
SF-295 = assay: Growth inhibition of human SF295 cells at 10 uM after 48 hrs by sulforhodamine B assay relative to control; conditions: SF-295, 48 h, read-out: GI
SF-539 = assay: Growth inhibition of human SF539 cells at 10 uM after 48 hrs by sulforhodamine B assay relative to control; conditions: SF-539, 48 h, read-out: GI
SNB-75 = assay: Growth inhibition of human SNB75 cells at 10 uM after 48 hrs by sulforhodamine B assay relative to control; conditions: SNB-75, 48 h, read-out: GI
UACC-257 = assay: Growth inhibition of human UACC257 cells at 10 uM after 48 hrs by sulforhodamine B assay relative to control; conditions: UACC-257, 48 h, read-out: GI; outline: as §1

SMILES: CN(C)c1ccc(/C=C2\NC(=O)N(S(=O)(=O)c3ccc(Cl)cc3)C2=O)cc1
- inhibition of growth at 10 µM (SK-MEL-5): -3.11%
- inhibition of growth at 10 µM (LOX IMVI): 6.44%
- inhibition of growth at 10 µM (UO-31): 5.5%
- inhibition of growth at 10 µM (TK-10): -33.4%
- inhibition of growth at 10 µM (SN12C): 0.04%
- inhibition of growth at 10 µM (RXF 393): 95.7%
- inhibition of growth at 10 µM (CAKI-1): -5.71%
- inhibition of growth at 10 µM (ACHN): -5.38%
- inhibition of growth at 10 µM (A498): -8.94%
- inhibition of growth at 10 µM (SR): 34.7%
- inhibition of growth at 10 µM [1]: -6.72%
- inhibition of growth at 10 µM (MOLT-4): 11.5%
- inhibition of growth at 10 µM (K562): 8.89%
- inhibition of growth at 10 µM (DU-145): -4.25%
- inhibition of growth at 10 µM (SK-OV-3): -8.45%
- inhibition of growth at 10 µM (OVCAR-8): -8.63%
- inhibition of growth at 10 µM (OVCAR-5): -4.44%
- inhibition of growth at 10 µM (OVCAR-3): -13.9%
- inhibition of growth at 10 µM (IGROV-1): 97.9%
- inhibition of growth at 10 µM (NCI/ADR-RES): -6.33%
- inhibition of growth at 10 µM (MDA-MB-231): -2.18%
- inhibition of growth at 10 µM (MCF7): -6.37%
- inhibition of growth at 10 µM (SW-620): -1.96%
- inhibition of growth at 10 µM (KM12): -11.6%
- inhibition of growth at 10 µM (COLO 205): -14.7%
- inhibition of growth at 10 µM (NCI-H522): 9.78%
- inhibition of growth at 10 µM (NCI-H322M): -16.5%
- inhibition of growth at 10 µM (NCI-H226): -9.94%
- inhibition of growth at 10 µM (HOP-92): 11.2%
- inhibition of growth at 10 µM (EKVX): 14.7%
- inhibition of growth at 10 µM (SF-268): -21.6%
- inhibition of growth at 10 µM (SF-295): -8.92%
- inhibition of growth at 10 µM (SF-539): -0.9%
- inhibition of growth at 10 µM (SNB-75): -5.55%
- inhibition of growth at 10 µM (UACC-257): -1.01%
